# High-throughput results as filed in PubChem.
# This is a sample that favours compounds with a hit; in the whole collection about 2.9% have one here.
# HTRA1 inhibitor = HTRA1 serine protease inhibitors, primary screen, biochemical, fluorescence polarization, HTS | Q92743 | recombinant HTRA1, FP-rhodamine activity-based probe | inhibition, % at 5.96 µM | actives 0.5% (n = 340,000) | AID 504803, 2011; in the data active = inhibition above about 36%;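 also: 0% = enzyme with DMSO and 100% = wells lacking enzyme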
# SIAE inh = human SIAE inhibitors, primary screen, biochemical, fluorescence polarization, FP-Rh probe, 1536-well HTS; inhibition, % at 9.66 µM; SIAE FP-Rh probe binding; AID 1053197, 2014; actives 0.69% (n = 370,000); Sialate O-acetylesterase (Homo sapiens), Q9HAT2;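 active = inhibition above a cutoff: mean of compounds within the control limits plus 3 SD of those, cut at about 17% in these data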;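 also: 0% = plate median of compound wells and 100% = probe without SIAE protein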
# Target sequence (Q9HAT2 whole entry, looked up): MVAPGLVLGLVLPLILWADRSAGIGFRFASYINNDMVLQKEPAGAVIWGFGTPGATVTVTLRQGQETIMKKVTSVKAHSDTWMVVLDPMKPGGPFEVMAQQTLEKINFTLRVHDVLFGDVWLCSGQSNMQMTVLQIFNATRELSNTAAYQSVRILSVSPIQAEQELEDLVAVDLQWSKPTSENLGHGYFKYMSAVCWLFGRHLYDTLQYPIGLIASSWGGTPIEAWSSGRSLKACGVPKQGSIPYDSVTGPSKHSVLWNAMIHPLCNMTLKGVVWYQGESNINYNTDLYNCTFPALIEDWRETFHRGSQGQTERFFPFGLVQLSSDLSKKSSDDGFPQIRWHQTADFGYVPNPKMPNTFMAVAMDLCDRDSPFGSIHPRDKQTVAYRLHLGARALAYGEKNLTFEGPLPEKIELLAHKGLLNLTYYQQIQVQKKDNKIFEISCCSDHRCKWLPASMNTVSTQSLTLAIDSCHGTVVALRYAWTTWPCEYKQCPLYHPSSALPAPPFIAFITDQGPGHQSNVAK
# PRMT1 inh = PRMT1 methyltransferase inhibitors, primary screen, biochemical, fluorescence polarization. Protein arginine N-methyltransferase 1 (Homo sapiens), Q99873. recombinant PRMT1, activity-based probe fluorescence polarization. inhibition, % at 2.79 µM. actives 1.3% (n = 370,000);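 active = inhibition above about 21% made by adding two undisclosed values, limit read from the data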
# TCR CD3 inh = inhibitors of human TCR-CD3 interaction, primary screen, biochemical, fluorescence, TAMRA-labeled TCR probe; actives 0.37% (n = 360,000); T-cell receptor (TCR); inhibition, % at 9.4 µM; AID 651800, 2012; in the data active = inhibition above about 19%;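 also: recombinant mutant TCR 2C K166C tagged with TAMRA read by polarization; 0% = receptor in buffer alone and 100% = receptor with positive control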
# mABHD4 FP = ABHD4 inhibitors, primary screen, biochemical, fluorescence polarization, mouse; (Lyso)-N-acylphosphatidylethanolamine lipase (Mus musculus), Q8VD66; purified mABHD4, FP-Rh probe fluorescence polarization; inhibition, % at 8.92 µM; actives 0.54% (n = 370,000);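 active = inhibition exceeding the mean over every tested compound plus 3 SD, cut at about 30% in these data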;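 also: 0% = plate median of compound wells and 100% = S159A mutant with DMSO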
#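 System: mouse ABHD4 enzyme, wild type / Medium: HEPES pH 7.0, NaCl, Pluronic buffer / Reagent: FP-Rh activity-based fluorescent probe / Control set: S159A mutant high control, sample median low control / Detection: fluorescence polarization with parallel and perpendicular emission, 525/598 nm / Schedule: 45 min + 60 min at 25 °C / Compound dosing: 8.92 µM, single dose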
# ATG4B inh = ATG4B protease inhibitors, primary screen, biochemical, fluorescence, uHTS; Cysteine protease ATG4B (Homo sapiens), Q9Y4P1; ATG4B cleavage of LC3-PLA2, NBD-HPC fluorescence, 1 h; inhibition, % at 8.33 µM; actives 0.51% (n = 340,000); AID 504462, 2011; in the data active = inhibition above about 40%
# SIAE inh conf = human SIAE inhibitors, retest, confirmation, biochemical, fluorescence polarization, FP-Rh probe, triplicate | shares compounds with SIAE inh | SIAE FP-Rh activity-based probe | inhibition, % at 9.66 µM | actives 13% (n = 2,300) | AID 1117263, 2014;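 active = mean inhibition of the replicates above the hit cutoff set in the primary screen, cut at about 17% in these data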;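 also: 0% = SIAE with DMSO and probe and 100% = probe without SIAE; inhibitors lower polarization as more probe stays unbound to SIAE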
# Active calls of the source: *; . = no result shown.
SMILES,HTRA1 inhibitor,SIAE inh,PRMT1 inh,TCR CD3 inh,mABHD4 FP,ATG4B inh,SIAE inh conf
COc1ccc(-c2nc(C)sc2CC(=O)O)cc1OC,-1,18*,-1,4,4,-7,4
CCCCN(C(=O)C1=COCCO1)c1c(N)n(CCC)c(=O)[nH]c1=O,8,20*,0,3,0,0,-6
CC(=O)c1cccc(NC(=O)Nc2ccccc2)c1,-2,3,0,4,-5,4,.
CC(C)(C)c1ccc(C(=O)Nc2cc(Cl)c(F)cc2C(=O)O)cc1,.,-21,6,.,-44,.,.
COc1cccc(CCNS(=O)(=O)c2c(C)n[nH]c2C)c1,.,-8,-3,.,5,.,.
CCN1CCc2c(sc(NC(=S)NC(=O)c3ccc(Cl)cc3)c2C(N)=O)C1,0,18*,-2,-3,8,5,1
O=C(OCc1cn(Cc2ccc(C(F)(F)F)cc2)nn1)N1CCOCC1,.,-2,1,.,1,.,.
Fc1ccc(C2Nc3cccc4cccc(c34)N2)cc1,12,19*,9,1,9,1,10
CC(OC(=O)C1CCN(S(=O)(=O)c2ccc(Cl)cc2)CC1)C(=O)NC1CCCCC1C (configuration not stated),-4,19*,-4,4,2,-1,-2
CC(NC(=O)c1ccccc1)C(=O)N/N=C/c1ccco1 (configuration not stated),1,18*,1,-5,-3,-10,-1
CC(=O)c1cc(-c2cc(C(F)(F)F)cc(C(F)(F)F)c2)c(=O)n2c1CCC2,.,11,0,.,-2,.,.
O=C(c1ccc(Cl)cc1)N1CCC2CC1c1cc(-c3ccccc3)ccc12 (configuration not stated),-21,21*,1,3,-10,8,-6
CCOc1cc(C(N)=O)cc(Cl)c1OCC,0,17*,-3,0,-2,7,1
COc1ccc(-n2nnnc2C2c3ccccc3C(=O)N2C2CCN(Cc3ccccc3)CC2)cc1 (configuration not stated),.,21*,-3,5,2,.,4
COc1cc(NC(=O)[C@H]2O[C@@H](n3cnc4c(N)ncnc43)[C@H](O)[C@@H]2O)cc(OC)c1OC,.,61*,-3,4,4,.,69*
O=C(NNC(=O)C1CC1c1ccccc1)c1cccc([N+](=O)[O-])c1 (configuration not stated),4,18*,1,-1,-1,7,1
COc1cc(/C=N/NC(=O)c2ccc(N)cc2)ccc1OC(=O)c1cccc(C)c1,-29,22*,-4,1,5,4,-2
COc1cccc(C(=O)Oc2ccc(/C=N/Nc3ccc(C(=O)O)cc3)cc2OC)c1,5,9,8,2,13,22,.
S=C(NCC1CCCCC1)OC1CCC12CCC(c1ccccc1)CC2 (configuration not stated),.,0,3,.,-2,.,.
Nc1ncnc2c1ncn2[C@@H]1O[C@H](C(=O)N[C@@H](CCc2ccccc2)C(=O)O)[C@@H](O)[C@H]1O,.,-5,-7,-5,-1,.,.
Cc1ccc(NC(=O)/C=C/C(=O)O)c([N+](=O)[O-])c1,10,-2,4,-1,6,8,.
CC(C)Nc1oc(Cc2cccc3ccccc23)nc1C#N,-11,1,4,-1,-9,4,.
